Assays:
[1] = tested on: Human immunodeficiency virus 1; experiment: Antiviral activity against HIV1 3B in MT2 cells; type: functional, organism-based; conditions: Human immunodeficiency virus 1, 3B
In short: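 HIV-1 IIIB infection of human MT-2 T-cells. Protection was read by MTT colorimetric assay. Curves used triplicate samples at each concentration.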

[2] = Cytotoxicity against MT2 cells; type: cell-based; conditions: human
In short: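 Growth of MT-2 cells was measured by MTT colorimetric read-out, run at the same time as the anti-HIV-1 IIIB protection assay.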

[3] = Ratio of CC50 for MT cells/EC50 for HIV1; type: functional

| Structure (SMILES) | EC50 [1] [nM] | CC50 [2] [nM] | Ratio CC50/EC50 [3] |
| --- | --- | --- | --- |
| CC(C)=CCOc1cc(Nc2nc(C)nc(Cl)n2)ccc1Cl | 12000 | 40000 |  |
| COc1ccnc(Nc2ccc(Cl)c(Oc3ccc(C)cc3)c2)n1 | 10000 | > 100000 |  |
| O=C1Nc2ccc(Cl)cc2[C@@](C#CC2CC2)(C(F)(F)F)O1 [EFAVIRENZ] |  | > 100 |  |
| COc1ccnc(Nc2ccc(Cl)c(Oc3ccccc3C)c2)n1 |  | 13000 |  |
| CC(C)=CCOc1cc(Nc2nccc(CO)n2)ccc1Cl |  | 220 |  |
| C/C=C/COc1cc(Nc2ncccn2)ccc1Cl | 2300 | 31000 |  |
| COc1ccnc(Nc2ccc(Cl)c(Oc3ccccc3)c2)n1 | 2500 | 38000 |  |
| COc1ccnc(Nc2ccc(Cl)c(Sc3ccccc3)c2)n1 | 320 | 21000 |  |
| COc1nc(Nc2ccc(Cl)c(OCC=C(C)C)c2)nc(OC)n1 | 290 | 20000 |  |
| Cc1ccnc2c1NC(=O)c1cccnc1N2C1CC1 [NEVIRAPINE] |  | > 10000 |  |
| COc1cc(N)nc(Nc2ccc(Cl)c(OCC=C(C)C)c2)n1 | 3000 | 19000 |  |
| Cc1cc(C#N)cc(C)c1Oc1nc(Nc2ccc(C#N)cc2)nc(N)c1Br [ETRAVIRINE] |  | > 1000 |  |
| COCc1ccnc(Nc2ccc(Cl)c(OCC=C(C)C)c2)n1 |  | > 25000 |  |
| CC(C)=CCOc1cc(Nc2ncnc(Cl)n2)ccc1Cl |  | 45000 |  |
| CC(C)=CCOc1cc(Nc2ncnc(N)n2)ccc1Cl | 390 | 48000 |  |
| CC(C)=CCOc1cc(Nc2ncnc(Cl)n2)ccc1C#N | 310 | > 100000 |  |
| COc1ccnc(Nc2ccc(Cl)c(Oc3cccc(C)c3)c2)n1 | 540 | 18000 |  |
| Clc1ccc(Nc2ncccn2)cc1Oc1ccccc1 | 13000 | 30000 |  |
| COc1nc(Cl)nc(Nc2ccc(Cl)c(OCC=C(C)C)c2)n1 |  | 26000 |  |

More lines, in order of falling EC50 [1], values ahead:

| EC50 [1] [nM] | Structure (SMILES) | CC50 [2] [nM] | Ratio CC50/EC50 [3] |
| --- | --- | --- | --- |
| 250 | COc1cc(OC)nc(Nc2ccc(Cl)c(OCC=C(C)C)c2)n1 | 28000 |  |
| 200 | CC(C)=CCOc1cc(Nc2ncccn2)ccc1Cl | 2500 |  |
| 160 | COc1cc(OC)nc(Nc2ccc(C#N)c(OCC=C(C)C)c2)n1 | 810 |  |
| 100 | COc1nc(C)nc(Nc2ccc(Cl)c(OCC=C(C)C)c2)n1 | 12000 |  |
| 89 | C/C=C/COc1cc(Nc2nccc(OC)n2)ccc1Cl | 17000 |  |
| 75 | CC(C)=CCOc1cc(Nc2nccc(N)n2)ccc1Cl | 500 |  |
| 41 | CCOc1ccnc(Nc2ccc(Cl)c(OCC=C(C)C)c2)n1 | 19000 |  |
| 39 | CC(C)=CCOc1cc(Nc2nccc(C)n2)ccc1Cl | 150 |  |
| 31 | COc1ncnc(Nc2ccc(Cl)c(OCC=C(C)C)c2)n1 | 18000 |  |
| 31 | CNc1ncnc(Nc2ccc(Cl)c(OCC=C(C)C)c2)n1 | 3100 |  |
| 22 | COc1nc(Nc2ccc(C#N)c(OCC=C(C)C)c2)nc(OC)n1 | > 100000 | >1000 |
| 18 | CSc1ccnc(Nc2ccc(Cl)c(OCC=C(C)C)c2)n1 | 2800 |  |
| 17 | CC(C)=CCOc1cc(Nc2ncccn2)ccc1C#N | 36 |  |
| 16 | CCc1ccnc(Nc2ccc(Cl)c(OCC=C(C)C)c2)n1 | 330 |  |
| 15 | CC(C)=CCOc1cc(Nc2ncnc(N)n2)ccc1C#N | 200 |  |
| 10 | COc1ccnc(Nc2ccc(Cl)c(OCC=C(C)C)c2)n1 | 9000 |  |
| 9 | COc1nc(N)nc(Nc2ccc(C#N)c(OCC=C(C)C)c2)n1 | 110 |  |
| 6 | CNc1ccnc(Nc2ccc(Cl)c(OCC=C(C)C)c2)n1 | 690 |  |
| 5 | CNc1ccnc(Nc2ccc(C#N)c(OCC=C(C)C)c2)n1 | 22 |  |
| 5 | CSc1ncnc(Nc2ccc(C#N)c(OCC=C(C)C)c2)n1 | 8400 | >1000 |
| 2 | COc1ccnc(Nc2ccc(C#N)c(OCC=C(C)C)c2)n1 |  |  |

— ChEMBL document CHEMBL1139692, “Optimization of pyrimidinyl- and triazinyl-amines as non-nucleoside inhibitors of HIV-1 reverse transcriptase” (Bioorg Med Chem Lett, 2006)
